# Measured values published in ChEMBL document CHEMBL2086318, “Synthesis and in vitro antimycobacterial activity of 2-methoxybenzanilides and their thioxo analogues” (Eur J Med Chem, 2012).
# Assays:
# Type in all cases: functional
# [1] = system: Mycobacterium avium; assay: Antimycobacterial activity against Mycobacterium avium My 330/88 after 21 days by micromethod; conditions: My 330/88, 504 h
# [2] = system: Mycobacterium tuberculosis; assay: Antimycobacterial activity against Mycobacterium tuberculosis My 331/88 after 14 days by micromethod; conditions: My 331/88, 336 h
# Procedure, shortened: (§1)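 MIC by micromethod at 37 °C, read after 14 and 21 days. Inocula were M. tuberculosis My 331/88 at 10^-3 dilution and M. avium My 330/88 at 10^-5 dilution. Compounds added in DMSO across 1000, 500, 250, 125, 62.5, 32, 16, 8, 4, 2, 1 and 0.5; isoniazid standard in sterile water. MIC taken as the lowest concentration inhibiting growth.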
# [3] = system: Mycobacterium tuberculosis; assay: Antimycobacterial activity against Mycobacterium tuberculosis My 331/88 after 21 days by micromethod; conditions: My 331/88, 504 h; procedure, shortened: as §1
# [4] = system: Mycobacterium kansasii; assay: Antimycobacterial activity against Mycobacterium kansasii My 6509/96 clinical isolate after 21 days by micromethod; conditions: My 6509/96, 504 h
# [5] = system: Mycobacterium kansasii; assay: Antimycobacterial activity against Mycobacterium kansasii My 235/80 after 7 days by micromethod; conditions: My 235/80, 168 h
# [6] = system: Mycobacterium kansasii; assay: Antimycobacterial activity against Mycobacterium kansasii My 6509/96 clinical isolate after 7 days by micromethod; conditions: My 6509/96, 168 h
# [7] = system: Mycobacterium kansasii; assay: Antimycobacterial activity against Mycobacterium kansasii My 6509/96 clinical isolate after 14 days by micromethod; conditions: My 6509/96, 336 h
# [8] = system: Mycobacterium avium; assay: Antimycobacterial activity against Mycobacterium avium My 330/88 after 14 days by micromethod; conditions: My 330/88, 336 h
# [9] = system: Mycobacterium kansasii; assay: Antimycobacterial activity against Mycobacterium kansasii My 235/80 after 21 days by micromethod; conditions: My 235/80, 504 h
# [10] = system: Mycobacterium kansasii; assay: Antimycobacterial activity against Mycobacterium kansasii My 235/80 after 14 days by micromethod; conditions: My 235/80, 336 h
smiles,measurement,setting,value
COc1ccc(Cl)cc1C(=S)Nc1ccc(Cl)cc1,MIC,[1],32 µM
same,MIC,[2],16 µM
same,MIC,[3],16 µM
same,MIC,[4],32 µM
same,MIC,[5],8 µM
same,MIC,[6],16 µM
same,MIC,[7],16 µM
same,MIC,[8],32 µM
same,MIC,[9],62.5 µM
same,MIC,[10],32 µM
COc1cc(Cl)ccc1C(=O)Nc1ccc(C(F)(F)F)cc1,MIC,[1],125 µM
same,MIC,[2],125 µM
same,MIC,[3],125 µM
same,MIC,[4],125 µM
same,MIC,[5],125 µM
same,MIC,[6],32 µM
same,MIC,[7],125 µM
same,MIC,[8],62.5 µM
same,MIC,[9],125 µM
same,MIC,[10],125 µM
COc1ccc(Cl)cc1C(=S)Nc1cccc(Cl)c1,MIC,[1],32 µM
same,MIC,[2],16 µM
same,MIC,[3],16 µM
same,MIC,[4],32 µM
same,MIC,[5],8 µM
same,MIC,[6],16 µM
same,MIC,[7],16 µM
same,MIC,[8],32 µM
same,MIC,[9],16 µM
same,MIC,[10],16 µM
COc1ccc(Cl)cc1C(=O)Nc1cccc(Br)c1,MIC,[1],62.5 µM
same,MIC,[2],125 µM
same,MIC,[3],125 µM
same,MIC,[4],62.5 µM
same,MIC,[5],62.5 µM
same,MIC,[6],62.5 µM
same,MIC,[7],62.5 µM
same,MIC,[8],62.5 µM
same,MIC,[9],62.5 µM
same,MIC,[10],62.5 µM
COc1ccc(Cl)cc1C(=S)Nc1ccc([N+](=O)[O-])cc1,MIC,[1],250 µM
same,MIC,[2],32 µM
same,MIC,[3],32 µM
same,MIC,[4],250 µM
same,MIC,[5],125 µM
same,MIC,[6],125 µM
same,MIC,[7],250 µM
same,MIC,[8],250 µM
same,MIC,[9],250 µM
same,MIC,[10],250 µM
COc1ccc(Cl)cc1C(=O)Nc1ccc([N+](=O)[O-])cc1,MIC,[1],125 µM
same,MIC,[2],125 µM
same,MIC,[3],125 µM
same,MIC,[4],125 µM
same,MIC,[5],125 µM
same,MIC,[6],125 µM
same,MIC,[7],125 µM
same,MIC,[8],125 µM
same,MIC,[9],125 µM
same,MIC,[10],125 µM
COc1cc(Cl)ccc1C(=S)Nc1cccc([N+](=O)[O-])c1,MIC,[1],16 µM
same,MIC,[2],8 µM
same,MIC,[3],16 µM
same,MIC,[4],32 µM
same,MIC,[5],32 µM
same,MIC,[6],8 µM
same,MIC,[7],16 µM
same,MIC,[8],16 µM
same,MIC,[9],62.5 µM
same,MIC,[10],32 µM
COc1cc(Cl)ccc1C(=S)Nc1ccc(C(F)(F)F)cc1,MIC,[1],32 µM
same,MIC,[2],8 µM
same,MIC,[3],16 µM
same,MIC,[4],32 µM
same,MIC,[5],16 µM
same,MIC,[6],8 µM
same,MIC,[7],32 µM
same,MIC,[8],32 µM
same,MIC,[9],62.5 µM
same,MIC,[10],32 µM
COc1cc(Cl)ccc1C(=O)Nc1cccc(Br)c1,MIC,[1],125 µM
same,MIC,[2],250 µM
same,MIC,[3],250 µM
same,MIC,[4],125 µM
same,MIC,[5],125 µM
same,MIC,[6],125 µM
same,MIC,[7],125 µM
same,MIC,[8],125 µM
same,MIC,[9],125 µM
same,MIC,[10],125 µM
COc1ccc(Cl)cc1C(=S)Nc1ccc(Br)cc1,MIC,[1],16 µM
same,MIC,[2],16 µM
same,MIC,[3],16 µM
same,MIC,[4],32 µM
same,MIC,[5],62.5 µM
same,MIC,[6],16 µM
same,MIC,[7],32 µM
same,MIC,[8],16 µM
same,MIC,[9],250 µM
same,MIC,[10],250 µM
COc1ccc(Cl)cc1C(=O)Nc1ccc(Br)cc1,MIC,[1],32 µM
same,MIC,[2],16 µM
same,MIC,[3],16 µM
same,MIC,[4],62.5 µM
same,MIC,[5],62.5 µM
same,MIC,[6],32 µM
same,MIC,[7],62.5 µM
same,MIC,[8],16 µM
same,MIC,[9],62.5 µM
same,MIC,[10],62.5 µM
COc1cc(Cl)ccc1C(=O)Nc1cccc(Cl)c1,MIC,[1],32 µM
same,MIC,[2],125 µM
same,MIC,[3],125 µM
same,MIC,[4],125 µM
same,MIC,[5],8 µM
same,MIC,[6],62.5 µM
same,MIC,[7],62.5 µM
same,MIC,[8],8 µM
same,MIC,[9],32 µM
same,MIC,[10],32 µM
COc1ccc(Cl)cc1C(=O)Nc1cccc(Cl)c1,MIC,[1],250 µM
same,MIC,[2],250 µM
same,MIC,[3],250 µM
same,MIC,[4],250 µM
same,MIC,[5],62.5 µM
same,MIC,[6],125 µM
same,MIC,[7],250 µM
same,MIC,[8],250 µM
same,MIC,[9],250 µM
same,MIC,[10],250 µM
